MDM2 E3 inh: blocks human Mdm2 ubiquitin ligase activity. actives 0.11% (n = 210,000). cell-based MDM2 ubiquitination luciferase reporter, 2 h; 0 = plate control, 100 = twice control, blank-subtracted. Q00987. signal enhancement, % at 5 µM;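 active = signal enhancement of 30% or more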;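 also: luminescence tracks abundance of the self-degrading MDM2-luciferase fusion protein; higher signal means inhibition of MDM2 E3 ligase activity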
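test system = mammalian cells stably expressing self-ubiquitinating, self-degrading MDM2 E3–luciferase fusion | quantity = 2000 cells/well | incubation = cell settling 4 h, compound treatment 2 h, both 37 °C | signal = luminescence with SteadyLite reagent, 15 min at room temperature | evaluation = % enhancement relative to plate controls after blank subtraction | benchmarks = plate controls and plate blanks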
UPR XBP1 act: activators of adaptive arm of unfolded protein response (XBP1) | CHO-XBP1 luciferase reporter, IRE1-XBP1 UPR activation, luminescence; percent of tunicamycin response, DMSO as zero | activation, % at 20 µM | actives 0.33% (n = 330,000) | AID 463104;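 active = versus positive control, 20 µM dose yields 30% or more activation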;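 also: 100% = tunicamycin at 10 µg/mL and 0% = DMSO only wells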
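Material: IRE1-XBP1 luciferase reporter CHO line / Quantity: one thousand reporter cells per well / Buffer or medium: F12 with 10% serum / Compound: 20 µM single concentration, DMSO 1% / Times: 6 h treatment, 37 °C / Detection: Steady-Glo luciferase glow luminescence, 10 min after reagent addition / Benchmarks: tunicamycin high, DMSO low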
Mdm2-MdmX inh: inhibitors of human Mdm2/MdmX interaction; AID 485346; actives 3% (n = 330,000); SaOS-2 split-luciferase Mdm2/MdmX complementation, luminescence; inhibition, % at 8 µM; O15151+Q00987;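 active = inhibition of at least 50% at 8 µM in the primary screen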
UPR CHOP act: apoptotic UPR (CHOP) activation; AID 449763; activation, % at 10 µM; actives 0.34% (n = 330,000); CHO-CHOP luciferase reporter, luminescence; percent of tunicamycin response over DMSO baseline;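 active = at 10 µM dose, activation of 40% or more, normalized to positive control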;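 also: 100% = tunicamycin at 10 µg/mL and 0% = DMSO alone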
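Dosing – one dose, 10 µM in 0.5% DMSO · System – CHO-CHOP cells, stable luciferase reporter of PERK-eIF2a-CHOP signalling · Input – 500 cells/well · Control set – tunicamycin 10 µg/mL final as positive, DMSO-only wells as negative · Timing – 6 h compound treatment, 37 °C · Measure – % activation vs tunicamycin · Technique – luminescence read with Steady-Glo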
Dynein transport: blocks dynein driven cargo transport along microtubules; 3617.4 mouse cells, GR-EGFP nuclear translocation imaging; test concentration mostly 20 µM; stimulated with dexamethasone, 1 µM; hits give low values; z-score, hits read low; actives 0.47% (n = 220,000);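 active = plate z-score of nuclear minus cytoplasmic receptor signal below a set negative limit, without overly bright fluorescence or cell loss, cut at about -3.5 in these data, passing the limit was not always enough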;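 also: z-score of nuclear minus cytoplasmic ring GR-EGFP intensity difference per well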
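Schedule: 48 h induction, then 1 h compound, then 30 min agonist, 37 °C. Buffer or medium: tetracycline-free induction medium containing charcoal-stripped FBS. Reagent: 1.0 µM final dexamethasone stimulus. Evaluation: nuclear versus cytoplasmic GR-EGFP signal, averaged per well. Signal: high-content fluorescence imaging after fixation.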
B2AR ag: agonists of human beta-2 adrenergic receptor inducing internalization; P07550; Am2.2-beta2AR cells, FAP receptor internalization, flow cytometry; response, % (concentration not given with the values); actives 0.43% (n = 340,000); AID 504454;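 active = response above a set limit, near 3 SD of response in nonfluorescent compounds, cut at about 42% in these data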
Target sequence (P07550 whole entry, looked up): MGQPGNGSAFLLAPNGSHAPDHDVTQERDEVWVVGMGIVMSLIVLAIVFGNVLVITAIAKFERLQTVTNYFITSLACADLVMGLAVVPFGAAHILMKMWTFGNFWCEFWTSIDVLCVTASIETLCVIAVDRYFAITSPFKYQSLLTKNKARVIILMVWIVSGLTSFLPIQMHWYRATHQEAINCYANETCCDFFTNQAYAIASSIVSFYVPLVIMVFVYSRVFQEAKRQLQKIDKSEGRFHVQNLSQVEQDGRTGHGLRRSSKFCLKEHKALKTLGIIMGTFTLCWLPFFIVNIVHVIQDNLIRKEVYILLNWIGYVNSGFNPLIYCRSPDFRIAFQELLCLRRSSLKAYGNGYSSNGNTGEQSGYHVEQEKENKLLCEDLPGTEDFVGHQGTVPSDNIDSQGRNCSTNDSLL
Mdm2-MdmX conf: human Mdm2/MdmX binding inhibition, confirmed; shares compounds with Mdm2-MdmX inh; luminescent assay; inhibition, % at 8 µM; actives 55% (n = 10,000); in the data active = inhibition above about 40%
FLuc counter: counter-screen for Mdm2/MdmX inhibitors: full-length luciferase; shares compounds with Mdm2-MdmX inh; SaOS-2 full-length luciferase counterscreen, luminescence; inhibition, % at 8 µM; actives 77% (n = 6,200); AID 504607;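 active = mean inhibition at 8 µM reaching about 37%, which flags the compound as non-specific, limit read from the data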;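 also: p53-null SaOS-2 cells with luciferase driven by a doxycycline-inducible promoter; compound on cells about two nights before reading with doxycycline added after day one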
Numbers without * were called inactive; / = not tested or not shown. Only some compounds are listed: those with a hit (about 3.7% of all), similar ones and a draw of the others.

SMILES | MDM2 E3 inh | UPR XBP1 act | Mdm2-MdmX inh | UPR CHOP act | Dynein transport | B2AR ag | Mdm2-MdmX conf | FLuc counter
CCOC(=O)c1ccc(NC(=O)c2nc[nH]c2C(=O)NCCCCNC(=O)c2[nH]cnc2C(=O)Nc2ccc(C(=O)OCC)cc2)cc1 | / | 1.6 | 16.5 | -0.2 | / | 5.3 | / | /
O=C(COc1ccccc1F)Nc1ccc(S(=O)(=O)N2CCCC2)cc1 | / | -3.0 | -17.3 | -0.7 | / | -2.7 | / | /
CCOC(=O)CCc1nc2ccccc2[nH]1 | -3.7 | 0.8 | -6.0 | 0.8 | 2.57 | -4.3 | / | /
CC(=O)N1CCN(S(=O)(=O)c2cccc(C(=O)NCc3ccc(F)cc3)c2)CC1 | / | -4.1 | 14.2 | -0.3 | / | 0.2 | / | /
C=CC[C@H](CC(=O)NCCO)C(=O)NCCOC(=O)[C@@H](CC=C)Cc1ccc(F)cc1 | / | 0.8 | -26.6 | 0.3 | / | -2.6 | / | /
COc1ccccc1C(=O)Nc1c(C(=O)N(CCN(C)C)Cc2ccco2)oc2ccccc12 | / | -1.0 | 62.3* | 2.7 | / | 21.7 | 27.0 | /
O=C(N/N=C/c1cc([N+](=O)[O-])ccc1O)NC12CC3CC(CC(C3)C1)C2 | -23.3 | -7.4 | 13.9 | -2.4 | -0.126 | 6.3 | / | /
CCOC(=O)c1ccc(-c2ccc3oc(-c4ccsc4)cc(=O)c3c2)cc1F | / | 0.2 | 16.2 | 1.4 | / | -0.5 | / | /
COc1cc(CCCN2CCNC[C@@H]2c2ccccc2)cc(OC)c1OC | / | -0.7 | -6.2 | 2.5 | / | -0.7 | / | /
CN(C)CCN(C(=O)CCS(=O)(=O)c1ccccc1)c1nc2c(F)cccc2s1 | / | -1.9 | 10.9 | 1.1 | / | 4.9 | / | /
CCOC(=O)/C=c1\s/c(=C\c2ccc(C(F)(F)F)cc2)c(=O)n1CC(=O)NCc1ccco1 | -11.9 | 13.9 | 75.7* | 11.1 | -0.267 | -5.4 | 31.4 | /
CCOC(=O)[C@H]1[C@H]2COc3ccccc3[C@@H]2N2C(=O)CNC(=O)[C@@]12C | / | 0.2 | -5.1 | 0.2 | / | 4.8 | / | /
Cc1ccc(O)c(C(=O)c2cc(C#N)c(=O)n(-c3c(C)n(C)n(-c4ccccc4)c3=O)c2)c1 | 4.9 | -3.0 | -20.9 | 0.3 | 0.766 | -3.0 | / | /
CCCCNC(=O)O[C@@H]1C[C@H]2CCCC(=O)N3CC[C@@H](C1)[C@@H]23 | / | 1.1 | 10.2 | 2.5 | / | -5.0 | / | /
Cc1nn2c(NCc3ccccn3)cc(C(C)(C)C)nc2c1-c1ccccc1 | -36.4 | 0.1 | 62.4* | 0.0 | -0.296 | 5.3 | 19.8 | /
CCN1C=CC(=C2C(=O)c3ccccc3C2=O)C=C1 | -96.6 | -8.7 | 72.1* | -10.5 | -0.134 | -4.9 | 78.0* | 36.9*
CCC(=O)/C=C1/Sc2ccc(OC)cc2N1CCO | 16.5 | -0.6 | -4.0 | 1.9 | -0.83 | 4.2 | / | /
Oc1ccc(-c2csc(-c3cccnc3)n2)c(O)c1 | -27.1 | 1.0 | -18.4 | 3.8 | -2.94 | -1.9 | / | /
CCn1c(/C=C/Nc2ccccc2)[n+](CC)c2cc(Cl)c(Cl)cc21 | -5.9 | -0.1 | 97.5* | -0.2 | 2.07 | / | 27.5 | /
O=C(N[C@H]1C/C=C\C[C@H](CC(=O)N(CCO)Cc2ccccc2)C(=O)N[C@@H](c2ccccc2)COC1=O)OCC1c2ccccc2-c2ccccc21 | / | 0.9 | 8.6 | 0.0 | / | -2.4 | / | /
Cc1ccc2nc(/N=C(\N)NC(=O)NC3CCCCC3)nc(C)c2c1 | -11.5 | 4.6 | 65.0* | 12.2 | 0.599 | 1.9 | 46.4* | 56.5*
COc1cccc(/C=C2\SC(=S)N(CCCC(=O)NC3=NCCS3)C2=O)c1 | / | -6.6 | 62.5* | -1.9 | / | 1.5 | 14.9 | /
O=c1c2ccccc2sn1-c1cc(S(=O)(=O)N2CCOCC2)ccc1N1CCCC1 | -15.1 | -4.0 | 11.0 | -0.8 | -1.07 | 17.6 | / | /
N#C/C(=C\C=C\c1ccccc1[N+](=O)[O-])C(=O)NC1CCCCC1 | -7.8 | 3.1 | 98.7* | 7.0 | 0.647 | 3.8 | 61.0* | 53.5*
CCN1CCc2c(sc(NC(=O)c3cc4ccccc4cc3OC)c2C(N)=O)C1 | / | 12.0 | 100.4* | 13.7 | / | 29.4 | 18.4 | /
SMILES | MDM2 E3 inh | UPR XBP1 act | Mdm2-MdmX inh | UPR CHOP act | Dynein transport | B2AR ag | Mdm2-MdmX conf | FLuc counter
O=C(Nc1ccccc1-c1nc2ccccc2s1)c1ccc(Br)o1 | -12.8 | 1.6 | 60.2* | 1.1 | -1 | 5.9 | 6.3 | /
COc1ccc(OCc2cc(/C=N\NC(=O)c3ccccc3)ccc2OC)cc1 | / | -2.8 | 49.9 | 0.2 | / | 2.2 | / | /
CC(C)(C)OC(=O)NCCCCCNC(=O)c1[nH]cnc1C(=O)Nc1ccc(Cl)cc1 | / | 4.5 | 63.8* | 4.3 | / | 19.0 | 35.8 | 59.2*
COCCCNC(=O)c1ccc(Cn2c(=O)c3ccccc3n(Cc3ccccc3C)c2=O)cc1 | -9.7 | 1.8 | 36.1 | 0.7 | 0.907 | -2.6 | / | /
CCN1CCN(c2ccc(S(=O)(=O)N3CCCCC3)cc2NC(=O)/C=C/c2cccc(OC)c2OC)CC1 | / | -5.5 | 75.3* | 1.7 | / | 28.0 | 49.8* | 77.2*
COc1ccccc1-c1nnc(NC(=O)c2ccc3c(c2)OCO3)s1 | -19.8 | 3.4 | 90.3* | 2.7 | -0.0833 | 10.4 | 65.7* | 84.8*
O=C(/C=C/c1ccccc1F)c1cccc([N+](=O)[O-])c1 | 7.2 | 2.0 | 24.6 | -2.0 | -3 | 7.2 | / | /
Cc1cc(C)c(C)c(S(=O)(=O)N2CCC(C(=O)NNC(=O)c3ccccc3O)CC2)c1C | / | -2.1 | 66.5* | -1.3 | / | 2.0 | 65.5* | 45.2*
CCOC(=O)c1cnc2ccc(C(=O)OC)cc2c1Nc1ccc(C(=O)O)cc1 | -9.1 | -1.3 | 4.5 | 2.4 | -0.421 | -0.4 | / | /
Cc1ccc2nc(N=C(N)N)nc(C)c2c1 | -10.3 | -3.1 | 51.2* | -1.0 | -0.0541 | -2.0 | 44.0* | 101.7*
Cc1cc(C)c(S(=O)(=O)NCC2CCC(C(=O)NCCCN3CCC(C)CC3)CC2)c(C)c1 (stereo unspecified) | / | 0.2 | 50.6* | 0.6 | / | 13.5 | 5.0 | /
COCCCN1C(=O)c2ccc(C(=O)NCCc3ccccc3)cc2C1=O | / | -5.6 | -10.9 | -1.3 | / | -14.6 | / | /
Cc1cc(-c2ccccc2)nc(N2CCN(c3ccccn3)CC2)n1 | -6.9 | 1.6 | 59.1* | 1.2 | -0.521 | 3.0 | 23.8 | /
